Measurements collected from several papers.
Lines come from different studies, so protocols differ.
Target: Serine/threonine-protein kinase PLK1 (PLK1, Homo sapiens, UniProt P53350)

`COc1cc(C(=O)N2CCC(N3CCN(C)CC3)CC2)ccc1Nc1ncc2c(n1)N(C)c1ccccc1C(=O)N2C` gave a remaining binding of 0.7% (binding; competition with immobilised ligand; 10 µM).
With `CCN1CCN(Cc2ccc(C(=O)Nc3ccc(C)c(Oc4ccc5c(c4)CC(=O)N5)c3)cc2C(F)(F)F)CC1` the remaining binding was 100% (binding; competition with immobilised ligand; 1 µM).
`CN(C)c1nccc(-c2cnc3ncccn23)n1` has a remaining binding of 69% (binding; 1 µM).
For `O=C(NCc1ncc(C(F)(F)F)cc1Cl)c1ccc2c(c1)C1(CCS(=O)(=O)CC1)[C@H](C1CC1)N2S(=O)(=O)c1ccc(F)cc1`, the remaining binding was 86% (cell-free assay; competition with immobilised ligand; 1 µM).
With `Cc1cnc(Nc2ccc(C(=O)N3CCC(N4CCCC4)CC3)cc2)nc1-c1cc2ccccc2s1` the remaining binding was 37% (binding; competition with immobilised ligand; 1 µM).
`CNC(=O)c1ccccc1Nc1cc(Nc2ccc(N3CCOCC3)cc2OC)ncc1C(F)(F)F` has a remaining binding of less than 10% (binding; competition with immobilised ligand; 1 µM).
With `CCC(=O)N[C@@H]1CC[C@H](C(=O)N(C)c2ccc(-c3nc4ccccc4o3)cc2)C1` the remaining binding was 95% (cell-free assay; competition with immobilised ligand; 1 µM).
`C[C@@H]1CN(c2ccc3ncc(-c4ccc5[nH]nc(C6CC6)c5c4)n3n2)C[C@H](C)O1` gave a remaining binding of 97% (binding; competition with immobilised ligand; 50 nM).
`O=C(NCC1CCOCC1)c1n[nH]cc1NC(=O)c1c(F)cccc1F` gave a remaining binding of 90% (binding; competition with immobilised ligand; 1 µM).
For `COc1cnc(Nc2cccc(S(N)(=O)=O)c2)nc1N1CCN(c2ccccc2)C(=O)C1`, the remaining binding was 80% (binding; competition with immobilised ligand; 1 µM).
`CN(c1nccc(-c2cnn3ncccc23)n1)C1CC1` has a remaining binding of 100% (binding; 1 µM).
For `CS(=O)(=O)NCC[C@H](NC(=O)c1cncc2c1cnn2-c1ccc(F)cc1)c1ccnc(S(C)(=O)=O)c1`, the remaining binding was 100% (cell-free assay; competition with immobilised ligand; 1 µM).
For `CN(C)c1nccc(-c2cnn3ncccc23)n1`, the remaining binding was 56% (binding; 1 µM).
`CCCOc1ccc([C@H]2[C@H](C(=O)O)[C@@H](c3ccc4c(c3)OCO4)CN2CC(=O)Nc2c(CC)cccc2CC)cc1` has a remaining binding of 80% (cell-free assay; competition with immobilised ligand; 1 µM).
`Nc1ncc2c(n1)-c1c([nH]c3ccc(C#CC4CC4)cc13)CCCC2` has a remaining binding of 68% (binding; competition with immobilised ligand; 1 µM).
`C[C@H]1CCN(c2nccc(-c3cnn4ncccc34)n2)C1` gave a remaining binding of 100% (binding; 1 µM).
The remaining binding of `O=C(c1ccc(Nc2nccc(-c3cc4ccccc4s3)n2)cc1)N1CCC(N2CCCC2)CC1` is reported as 89% (binding; competition with immobilised ligand; 1 µM).
For `C[C@@H](c1cccc(C#N)c1)n1cc(Cl)cc(C(N)=O)c1=N`, the remaining binding was 98% (cell-free assay; competition with immobilised ligand; 1 µM).
`CN(CCCC(F)(F)F)c1nccc(-c2cnn3ncccc23)n1` gave a remaining binding of 84% (binding; 1 µM).
For `N#Cc1ccccc1CSc1nnc2c(n1)[nH]c1ccccc12`, the remaining binding was 94% (binding; competition with immobilised ligand; 10 µM).
For `O=C(c1ccc(Nc2ncc(Cl)c(-c3ccc(Cl)s3)n2)cc1)N1CCC(N2CCCC2)CC1`, the remaining binding was 61% (binding; competition with immobilised ligand; 1 µM).
The remaining binding of `O=C(N[C@H]1CCCCC/C=C\C2C[C@@]2(C(=O)O)NC(=O)[C@@H]2C[C@@H](Oc3ccncc3)CN2C1=O)OC1CCCC1` (stereo partly shown) is reported as 71% (binding; competition with immobilised ligand; 1 µM).
For `CNC(=O)[C@@H]1CC[C@@H](n2c(-c3ccc4cnccc4c3)nc3ccc(C(=O)NCc4cccc(C(N)=O)c4)cc32)C1`, the remaining binding was 100% (binding; competition with immobilised ligand; 1 µM).
`F[C@@H]1CCN(c2nccc(-c3cnn4ncccc34)n2)C1` has a remaining binding of 100% (binding; 1 µM).
`Nc1cnc(N2CCc3cc(S(=O)(=O)Nc4c(F)cc(Cl)cc4F)cc(N4CCCC4=O)c32)nc1` has a remaining binding of 100% (cell-free assay; competition with immobilised ligand; 1 µM).
